Assay results as given in ChEMBL document CHEMBL1123811, “gem-Diphosphonate and gem-phosphonate-phosphate compounds with specific high density lipoprotein inducing activity” (1987).

What was measured:
Type in all cases: functional
Design in all cases: concentration or dose not given beside the values
Rattus norvegicus [1] = species on record: Rattus norvegicus; assay: Activity to induce the elevation of alpha/beta cholesterol ratio of male Wistar rats
In short: (§1)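 Wistar rats on normal diet; groups were vehicle control, an internal-standard diphosphonate, and test compounds. Dosed daily for 4 days; diphosphonates were dissolved in water or suspended in 1% (carboxymethyl)cellulose, 4 mL/kg. On day 5, after overnight fast, rats were killed under ether. EDTA plasma was assayed enzymatically for HDL-C after heparin-CaCl2 precipitation of VLDL/LDL, phospholipids, triglycerides and α/β-cholesterol ratio. Results are given as % of control.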

Rattus norvegicus [2] = species on record: Rattus norvegicus; assay: Activity to induce the elevation of phospholipids of male Wistar rats; in short: as §1
Rattus norvegicus [3] = species on record: Rattus norvegicus; assay: Activity to induce the elevation of triglycerides of male Wistar rats; in short: as §1
Rattus norvegicus [4] = species on record: Rattus norvegicus; assay: Activity to induce the elevation of HDL(High Density Lipoproteins)-Cholesterol of male Wistar rats; in short: as §1

SMILES	Percent change in alpha/beta cholesterol ratio versus control (Rattus norvegicus [1]) [%]	Plasma phospholipids, % change versus control (Rattus norvegicus [2]) [%]	Percent change in plasma triglycerides versus control (Rattus norvegicus [3]) [%]	HDL-cholesterol change relative to control (%) (Rattus norvegicus [4])
CCOP(=O)(OCC)C(CCCc1ccccc1)P(=O)(OCC)OCC	33	17	46	62
COP(=O)(OC)C(O)(c1ccc(C)cc1)P(=O)(OC)OC	68	19	43	19
O=P(O)(O)C(CCc1ccccc1)P(=O)(O)O	-27	-16	-17	-24
COP(=O)(OC)OC(c1ccc(C)cc1)P(=O)(OC)OC (stereo not given)	47	-8	-33	4
O=P(O)(O)C(CCCc1ccccc1)P(=O)(O)O	14	12	11	3
CCOP(=O)(OCC)C(Cc1ccc(Cl)cc1)P(=O)(OCC)OCC	22	23	8	26
COP(=O)(OC)OC(c1ccccc1Cl)P(=O)(OC)OC (stereo not given)	34	22	-42	–
CCCCOP(=O)(OCCCC)C(Cc1ccc(Cl)cc1)P(=O)(OCCCC)OCCCC	2	6	1	0
COP(=O)(OC)C(O)(C(C)(C)Oc1ccc(Cl)cc1)P(=O)(OC)OC	-8	26	-33	8
COP(=O)(OC)C(CCCOc1ccccc1)P(=O)(OC)OC	-13	-11	2	6
COP(=O)(OC)C(O)(c1ccccc1)P(=O)(OC)OC	80	57	4	13
COP(=O)(OC)OC(c1ccc(Cl)cc1Cl)P(=O)(OC)OC (stereo not given)	39	28	13	51
COP(=O)(OC)C(CCc1ccccc1)P(=O)(OC)OC	82	16	22	40
COP(=O)(OC)C(O)(C(C)(C)C)P(=O)(OC)OC	32	-43	24	0
COP(=O)(OC)OC(c1ccc(C(=O)c2ccc(Cl)cc2)cc1)P(=O)(OC)OC (stereo not given)	55	53	0	33
COP(=O)(OC)OC(c1cccc(Cl)c1)P(=O)(OC)OC (stereo not given)	69	14	-37	56
COP(=O)(OC)OC(c1ccccc1)P(=O)(OC)OC (stereo not given)	76	21	32	4

SMILES	Percent change in alpha/beta cholesterol ratio versus control (Rattus norvegicus [1]) [%]	Plasma phospholipids, % change versus control (Rattus norvegicus [2]) [%]	Percent change in plasma triglycerides versus control (Rattus norvegicus [3]) [%]	HDL-cholesterol change relative to control (%) (Rattus norvegicus [4])
COP(=O)(OC)OC(c1ccc(-c2ccccc2)cc1)P(=O)(OC)OC (stereo not given)	40	18	0	24
CCOP(=O)(OCC)C(CCOc1ccccc1)P(=O)(OCC)OCC	26	25	-38	29
COP(=O)(OC)C(Cc1ccc(Cl)cc1)P(=O)(OC)OC	75	51	62	38
COc1ccc(C(OP(=O)(OC)OC)P(=O)(OC)OC)cc1 (stereo not given)	2	-3	41	0
CCCOP(=O)(OCCC)OC(c1ccc(Cl)cc1)P(=O)(OCCC)OCCC (stereo not given)	4	4	-17	-6
CC(C)OP(=O)(OC(C)C)OC(c1ccc(Cl)cc1)P(=O)(OC(C)C)OC(C)C (stereo not given)	-46	-20	-37	-34
CCOP(=O)(OCC)C(CCCOc1ccccc1)P(=O)(OCC)OCC	37	0	0	16
CCCCCC(O)(P(=O)(OC)OC)P(=O)(OC)OC	-17	10	-21	-16
COP(=O)(OC)C(O)(c1ccc(-c2ccccc2)cc1)P(=O)(OC)OC	5	1	5	74
COP(=O)(OC)C(O)(c1ccc2ccccc2c1)P(=O)(OC)OC	51	25	24	35
COP(=O)(OC)OC(C(C)C)P(=O)(OC)OC (stereo not given)	38	7	-26	15
O=P(O)(O)C(Cc1ccc(Cl)cc1)P(=O)(O)O	-40	0	-146	–
COP(=O)(OC)OC(C1CCCCC1)P(=O)(OC)OC (stereo not given)	-20	0	-46	5
COP(=O)(OC)C(O)(c1ccc(C(=O)c2ccc(Cl)cc2)cc1)P(=O)(OC)OC	46	39	-16	22
COP(=O)(OC)OC(C(C)(C)c1ccc(Cl)cc1)P(=O)(OC)OC (stereo not given)	59	37	-7	56
CCCCOP(=O)(OCCCC)OC(c1ccc(Cl)cc1)P(=O)(OCCCC)OCCCC (stereo not given)	-53	13	-11	-10
